Laboratory results: ChEMBL document CHEMBL4673205, “Structure-Based Design of a Covalent Inhibitor of the SET Domain-Containing Protein 8 (SETD8) Lysine Methyltransferase” (J Med Chem, 2016)
Activity calls are given as the source filed them. The calls are words filed in the database; no cut-off is given here.

What was measured:
[1] = target: T1, N-lysine methyltransferase KMT5A (Homo sapiens) (UniProt Q9NQR1); assay: Binding affinity to wild type SETD8 catalytic domain (unknown origin) (234 to 380 residues) expressed in Escherichia coli assessed as covalent adduct formation at 20 to 200 uM incubated for 3 hrs in presence of GSH by LC-MSD-TOF analysis; settings: dose 20-200 µM
T1 sequence (whole entry): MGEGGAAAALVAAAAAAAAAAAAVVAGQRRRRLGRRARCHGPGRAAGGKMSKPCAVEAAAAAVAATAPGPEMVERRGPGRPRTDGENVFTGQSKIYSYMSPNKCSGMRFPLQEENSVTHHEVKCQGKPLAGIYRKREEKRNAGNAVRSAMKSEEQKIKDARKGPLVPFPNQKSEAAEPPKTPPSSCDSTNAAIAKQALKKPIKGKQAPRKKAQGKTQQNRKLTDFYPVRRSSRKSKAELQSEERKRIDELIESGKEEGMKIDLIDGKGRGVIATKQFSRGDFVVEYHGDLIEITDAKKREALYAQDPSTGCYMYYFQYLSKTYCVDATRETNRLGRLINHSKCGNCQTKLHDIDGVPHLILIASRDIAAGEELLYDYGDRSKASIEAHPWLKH

[2] = target: T2, N-lysine methyltransferase KMT5A (Homo sapiens, UniProt Q9NQR1); assay: Inhibition of recombinant SETD8 catalytic domain (unknown origin) (232 to 393 residues) expressed in Escherichia coli assessed as reduction in incorporation of [3H]-labeled methyl group into biotinylated H4 (1 to 24) peptide measured after 1 hr using [3H-SAM] by scintillation proximity assay
T2 sequence (Q9NQR1 whole entry): T1 sequence (whole entry)

[3] = Permeability of compound; format: ADME; settings: not told; read-out: permeability
[4] = target: T1, N-lysine methyltransferase KMT5A (Homo sapiens); assay: Binding affinity to wild type SETD8 catalytic domain (unknown origin) (234 to 380 residues) expressed in Escherichia coli assessed as covalent adduct formation at 20 to 200 uM incubated for 3 hrs by LC-MSD-TOF analysis; settings: dose 20-200 µM
[5] = target: Histone-lysine N-methyltransferase EZH2 (Homo sapiens) (UniProt Q15910); assay: Binding affinity to PRC2 (unknown origin) by mass-spectrometric analysis
Sequence of Histone-lysine N-methyltransferase EZH2 (Homo sapiens) (Q15910 whole entry, looked up, the tested form may be a part): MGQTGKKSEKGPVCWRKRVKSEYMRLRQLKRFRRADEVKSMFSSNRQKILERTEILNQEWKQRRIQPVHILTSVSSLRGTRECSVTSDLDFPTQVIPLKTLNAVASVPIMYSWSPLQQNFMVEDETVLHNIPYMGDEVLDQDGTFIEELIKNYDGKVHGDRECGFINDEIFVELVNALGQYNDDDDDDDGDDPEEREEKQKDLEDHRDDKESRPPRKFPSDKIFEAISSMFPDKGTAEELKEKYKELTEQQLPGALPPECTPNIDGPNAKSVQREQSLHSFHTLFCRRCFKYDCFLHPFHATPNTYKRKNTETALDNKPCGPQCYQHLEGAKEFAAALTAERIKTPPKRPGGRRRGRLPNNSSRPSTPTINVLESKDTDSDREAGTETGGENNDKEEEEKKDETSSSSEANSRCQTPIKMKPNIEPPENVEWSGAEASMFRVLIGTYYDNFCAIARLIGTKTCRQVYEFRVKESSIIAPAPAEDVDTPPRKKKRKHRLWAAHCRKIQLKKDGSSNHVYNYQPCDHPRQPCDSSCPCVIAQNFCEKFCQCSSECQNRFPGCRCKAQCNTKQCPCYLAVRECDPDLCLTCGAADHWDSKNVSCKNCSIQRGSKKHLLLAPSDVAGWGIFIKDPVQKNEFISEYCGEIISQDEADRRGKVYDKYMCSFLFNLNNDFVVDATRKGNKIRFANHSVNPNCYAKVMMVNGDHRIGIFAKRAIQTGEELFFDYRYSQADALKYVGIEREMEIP

[6] = species on record: Homo sapiens; assay: Binding affinity to human recombinant N-terminal His-tagged SETD8 C343S mutant (234 to 380 residues) expressed in Escherichia coli assessed as covalent adduct formation at 20 to 200 uM incubated for 3 hrs by LC-MSD-TOF analysis; settings: dose 20-200 µM
[7] = target: N-lysine methyltransferase SMYD2 (Homo sapiens) (UniProt Q9NRG4); assay: Binding affinity to SMYD2 (unknown origin) by mass-spectrometric analysis
Sequence of N-lysine methyltransferase SMYD2 (Homo sapiens) (Q9NRG4 whole entry): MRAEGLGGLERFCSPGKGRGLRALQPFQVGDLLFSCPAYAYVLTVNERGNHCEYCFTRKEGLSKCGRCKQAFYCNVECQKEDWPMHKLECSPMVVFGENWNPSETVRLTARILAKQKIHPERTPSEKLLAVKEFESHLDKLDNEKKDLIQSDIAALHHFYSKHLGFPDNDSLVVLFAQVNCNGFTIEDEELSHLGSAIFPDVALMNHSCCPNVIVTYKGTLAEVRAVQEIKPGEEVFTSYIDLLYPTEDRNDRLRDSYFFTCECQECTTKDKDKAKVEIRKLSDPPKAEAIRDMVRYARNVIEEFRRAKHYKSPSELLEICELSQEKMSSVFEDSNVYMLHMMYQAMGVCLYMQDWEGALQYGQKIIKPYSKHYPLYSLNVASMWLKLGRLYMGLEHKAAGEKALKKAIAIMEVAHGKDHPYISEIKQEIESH

[8] = target: T1, N-lysine methyltransferase KMT5A (Homo sapiens); assay: Inhibition of SETD8 in human HeLa cells assessed as reduction in monomethylation of H4K20 up to 10 uM; format: cell-based; settings: dose microM <=10
[9] = species on record: Homo sapiens; assay: Binding affinity to human recombinant N-terminal His-tagged SETD8 C311S mutant (234 to 380 residues) expressed in Escherichia coli assessed as covalent adduct formation at 20 to 200 uM incubated for 3 hrs by LC-MSD-TOF analysis; settings: dose 20-200 µM
[10] = Efflux ratio of compound; format: ADME; settings: not told
[11] = target: T1, N-lysine methyltransferase KMT5A (Homo sapiens); assay: (§1) Inhibition of wild type SETD8 catalytic domain (unknown origin) (234 to 380 residues) expressed in Escherichia coli assessed as compound-adduct dimer formation by measuring residual activity at 20 to 200 uM using varying levels of biotinylated H4 (1 to 24) peptide substrate measured after 1 hr in presence of [3H-SAM] by scintillation counting assay; settings: dose 20-200 µM
How it was run: (§2)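 The adduct was purified by gel filtration, giving monomer and dimer fractions that interconvert after a short time. Each fraction was tested in the enzymatic assay, and residual activity was expressed relative to wild-type SETD8.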

[12] = target: T3, Histone-lysine N-methyltransferase SMYD3 (Homo sapiens) (UniProt Q9H7B4); assay: Binding affinity to SMYD3 (unknown origin) by mass-spectrometric analysis
T3 sequence (whole entry): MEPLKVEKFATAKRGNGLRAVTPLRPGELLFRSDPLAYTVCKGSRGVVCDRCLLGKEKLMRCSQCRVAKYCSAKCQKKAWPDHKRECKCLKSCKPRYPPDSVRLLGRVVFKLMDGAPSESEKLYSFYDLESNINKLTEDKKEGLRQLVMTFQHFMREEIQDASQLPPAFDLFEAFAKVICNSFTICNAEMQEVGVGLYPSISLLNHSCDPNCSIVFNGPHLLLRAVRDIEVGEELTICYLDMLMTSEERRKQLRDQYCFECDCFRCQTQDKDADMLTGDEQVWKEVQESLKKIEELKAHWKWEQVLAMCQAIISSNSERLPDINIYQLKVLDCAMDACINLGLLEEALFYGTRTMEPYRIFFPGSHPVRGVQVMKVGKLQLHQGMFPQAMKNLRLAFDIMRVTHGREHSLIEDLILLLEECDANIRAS

[13] = target: T1, N-lysine methyltransferase KMT5A (Homo sapiens); assay: as §1, with “monomer” for “dimer”; settings: dose 20-200 µM; how it was run: as §2
[14] = target: T2, N-lysine methyltransferase KMT5A; assay: Inhibition of recombinant SETD8 catalytic domain (unknown origin) (232 to 393 residues) expressed in Escherichia coli assessed as reduction in incorporation of [3H]-labeled methyl group into biotinylated H4 (1 to 24) peptide measured after 5 hrs using [3H-SAM] by scintillation proximity assay
How it was run: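 SETD8 catalytic domain (residues 232–393) was expressed in E. coli and purified. Compound was preincubated with the enzyme for a set time (1 h or 5 h) before a scintillation proximity methylation assay. IC50 was taken from a fitted concentration–response curve.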

SMILES	Activity [1]	IC50 [2]	Papp [3]	Activity [4]	Activity [5]	Activity [6]	Activity [7]	inhibition [8]	Activity [9]	efflux ratio [10]	Activity [11]	Activity [12]	Activity [13]	IC50 [14]
C=CC(=O)NCCCNc1nc(N2CCCC2)nc2cc(OC)c(OC)cc12	Active	6.9 µM	0.44 ×10⁻⁶ cm/s	Active	inactive	Active	inactive	inactive	inactive	137	10%	inactive	10%	0.804 µM
C=CC(=O)NCCCN(C)c1nc(N2CCCC2)nc2cc(OC)c(OC)cc12		> 200 µM		inactive										
